CHO parental Ca: ATP-evoked calcium signal inhibitors, parental CHO, primary screen, counter-screen for OX1R antagonist project, cell-based, fluorescence, Fluo-8 calcium dye; parental CHO-K1, ATP-induced calcium, Fluo-8 fluorescence; inhibition, % at 5.6 µM; 330,000 compounds, 0.63% hits; AID 463079, 2010;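 active means inhibition above that plate's mean sample inhibition plus 3 SD, cut at about 26% in these data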;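 further: 0% = ATP-challenged DMSO wells and 100% = DMSO wells without ATP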
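Material: Parental CHO cells | Reagent: ATP | Compound dosing: Single nominal dose of 5.6 µM per compound | Detection: Intracellular calcium via Fluo-8 no-wash fluorescent dye | Read-out: % inhibition of ATP-induced calcium mobilization | Benchmarks: Low control ATP plus DMSO, high control DMSO only | Replicates: Singlicate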
OXTR potentiator: human OXTR potentiators, primary screen, fluorescence, CHO-OTR cells, Fluo-8 calcium; Oxytocin receptor (Homo sapiens), P30559; Fluo-8 calcium fluorescence, potentiator mode; 0% = oxytocin EC15, 100% = EC100; activation, % at 3 µM; 320,000 compounds, 0.061% hits; AID 2445, 2010;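 active means activation above that plate's cutoff, the mean activation of tested compounds plus 3 SD, cut at about 6.6% in these data, passing the limit was not always enough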;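 further: 100% uses oxytocin at 75 nM as the full agonist control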
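assay system = CHO-OTR cells, human receptor | schedule = compound 6 min at room temperature before oxytocin, 100 s read | detection = Fluo-8 intracellular calcium fluorescence, ex 470-495, em 515-575 nm | evaluation = normalized max/min fluorescence ratio, % activation | control set = EC15 oxytocin alone as 0%, 75 nM oxytocin (EC100) as 100%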
OX1R antag-1: OX1R (HCRTR1) antagonists, primary screen, fluorescence, CHO/OX1R cells, Fluo-8 calcium, orexin A. 330,000 compounds, 0.43% hits. Fluo-8 calcium fluorescence. inhibition, % at 5 µM. Orexin/Hypocretin receptor type 1 (Homo sapiens), O43613;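 active means inhibition above its plate's threshold, mean inhibition of all tested compounds on the plate plus 3 SD, cut at about 37% in these data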;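 further: 0% = orexin A challenge wells and 100% = SB-334867-A antagonist wells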
V1R ag counter: agonists of human V1a receptor, primary screen, counter-screen for OXTR agonist project, fluorescence, CHO-V1R cells; Fluo-8 calcium fluorescence, agonist mode; 0% DMSO, 100% 3 nM vasopressin; activation, % at 3 µM; 320,000 compounds, 0.25% hits;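 active means activation above the mean activation of all tested compounds plus 3 SD, per screening run, cut at about 20% in these data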;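 further: signal is peak over basal fluorescence ratio across a 100 second FLIPR read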
Target sequence (P37288 whole entry, looked up): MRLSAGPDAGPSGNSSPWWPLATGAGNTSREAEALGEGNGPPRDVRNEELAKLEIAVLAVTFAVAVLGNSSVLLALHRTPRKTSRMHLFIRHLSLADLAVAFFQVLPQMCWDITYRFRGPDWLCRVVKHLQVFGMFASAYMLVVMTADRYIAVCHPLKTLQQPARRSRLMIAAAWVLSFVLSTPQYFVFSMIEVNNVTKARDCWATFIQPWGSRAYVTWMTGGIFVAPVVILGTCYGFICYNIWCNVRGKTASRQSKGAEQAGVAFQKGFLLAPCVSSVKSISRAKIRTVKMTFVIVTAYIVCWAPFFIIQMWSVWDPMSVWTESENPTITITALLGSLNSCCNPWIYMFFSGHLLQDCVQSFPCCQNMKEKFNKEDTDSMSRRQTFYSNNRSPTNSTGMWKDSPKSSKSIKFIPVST
OX1R antag-2: antagonists of human orexin 1 receptor (OX1R). Orexin/Hypocretin receptor type 1 (Homo sapiens), O43613. OX1R-expressing cells, FRET antagonist read-out. inhibition, % at 6.6 µM. 330,000 compounds, 1.8% hits; in the data active means inhibition mostly above about 38%, no sharp cut-off; inactive means mostly below about 40%;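 further: 0% = agonist challenge alone and 100% = reference antagonist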
OXTR agonist: human OXTR agonists, primary screen, fluorescence, CHO-OTR cells, Fluo-8 calcium. Oxytocin receptor (Homo sapiens), P30559. Fluo-8 calcium fluorescence; normalized: DMSO 0%, oxytocin 100%. activation, % at 3 µM. 320,000 compounds, 0.32% hits. AID 2435, 2010;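 active means activation above the mean of all tested compounds plus 3 SD, cutoff set per screening run, cut at about 20% in these data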;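 further: peak over basal fluorescence ratio from a 100 s FLIPR kinetic read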
Active calls of the source: *. A selection: hits, their analogues and other compounds. The true share with any hit is near 2.6%.

For N#CC1=C(N)Oc2cc(O)ccc2C1c1cccnc1 (centres undefined) the results were CHO parental Ca 7, OXTR potentiator -24, OX1R antag-1 17, V1R ag counter 1, OX1R antag-2 55 and OXTR agonist 0.
For CC(=O)Nc1ccc(Sc2ncccc2C(=O)Nc2ccc(OC(F)(F)F)cc2)cn1 the results were CHO parental Ca 77*, OXTR potentiator -8, OX1R antag-1 88*, V1R ag counter 67*, OX1R antag-2 10 and OXTR agonist 71*.
For CCN(CC)S(=O)(=O)c1ccc(O)c(NC(=O)c2cc(-c3cc(OC)c(OC)c(OC)c3)nc3ccccc23)c1 the results were CHO parental Ca 5, OXTR potentiator -10, OX1R antag-1 9, V1R ag counter 3, OX1R antag-2 68* and OXTR agonist 0.
`CCCCC1CCC(C(=O)N(CC(C)C)c2c(N)n(Cc3ccccc3)c(=O)[nH]c2=O)CC1` (centres undefined) gave CHO parental Ca -18, OXTR potentiator -6, OX1R antag-1 -24, V1R ag counter -1, OX1R antag-2 18 and OXTR agonist -2.
For Cc1c(Cl)cnc(NC(=O)COC(=O)c2ccc([N+](=O)[O-])s2)c1Cl the results were CHO parental Ca -14, OXTR potentiator -6, OX1R antag-1 -20, V1R ag counter 0, OX1R antag-2 63* and OXTR agonist -2.
`COc1cc(/C=C2\C(=N)N3N=C(S(C)(=O)=O)SC3=NC2=O)ccc1OS(=O)(=O)c1ccc(C)cc1` gave CHO parental Ca 14, OXTR potentiator -12, OX1R antag-1 -4, V1R ag counter 0, OX1R antag-2 14 and OXTR agonist -2.
Cc1cc(/C=C\c2ccc3cc(N(C)C)ccc3[n+]2C)c(C)n1-c1ccccc1 was read as CHO parental Ca 54*, OXTR potentiator -26, OX1R antag-1 51*, V1R ag counter 11, OX1R antag-2 80* and OXTR agonist 18.
CCNc1nc(NCC)nc(N/N=C/c2ccc([N+](=O)[O-])o2)n1 was read as CHO parental Ca -6, OXTR potentiator -4, OX1R antag-1 16, V1R ag counter 0, OX1R antag-2 54* and OXTR agonist -1.
`COc1ccc(-c2cc(=O)n(CCC#N)[nH]2)cc1` gave CHO parental Ca 4, OXTR potentiator 0, OX1R antag-1 3, V1R ag counter 0, OX1R antag-2 17 and OXTR agonist 0.
For COc1ccc(CCC(=O)OCC(=O)c2c(N)n(CC(C)C)c(=O)n(C)c2=O)cc1 the results were CHO parental Ca 44*, OXTR potentiator -10, OX1R antag-1 24, V1R ag counter 13, OX1R antag-2 41 and OXTR agonist 14.
For COc1ccc(C(=O)/C=C/c2cc(OC)c(O)c(OC)c2)c(F)c1 the results were CHO parental Ca -5, OXTR potentiator -9, OX1R antag-1 6, V1R ag counter 15, OX1R antag-2 35 and OXTR agonist 19.
For CCc1ccc(S(=O)(=O)/N=C2\C=C(Nc3ccc(C(=O)O)cc3)C(=O)c3ccccc32)cc1 the results were CHO parental Ca -16, OXTR potentiator -5, OX1R antag-1 -11, V1R ag counter 1, OX1R antag-2 52* and OXTR agonist 1.
`Cn1c(=O)c2c(nc(NN=C3CCCC3)n2C)n(C)c1=O` gave CHO parental Ca -11, OXTR potentiator -6, OX1R antag-1 -19, V1R ag counter -2, OX1R antag-2 48* and OXTR agonist 0.
COc1cc(C)ccc1OCCOCCOc1cc(C)c(C)cc1Br was read as CHO parental Ca -26, OXTR potentiator -1, OX1R antag-1 -22, V1R ag counter -1, OX1R antag-2 12 and OXTR agonist -2.
Screening COc1ccc(/C=C2\SC(=S)N(CC3CCCO3)C2=O)cc1 (centres undefined) returned CHO parental Ca -22, OXTR potentiator -15, OX1R antag-1 -27, V1R ag counter 1, OX1R antag-2 12 and OXTR agonist -1.
Screening CCC1=NN2C(=N)/C(=C/c3cc(C)n(Cc4ccccc4)c3C)C(=O)N=C2S1 returned CHO parental Ca 70*, OXTR potentiator -22, OX1R antag-1 97*, V1R ag counter 69*, OX1R antag-2 19 and OXTR agonist 53*.
CC1CCC2(CC1)OCC1(CCC3(COC4(CCC(C)CC4)OC3)C1=O)CO2 (centres undefined) was read as CHO parental Ca 13, OXTR potentiator -6, OX1R antag-1 -21, V1R ag counter 0, OX1R antag-2 6 and OXTR agonist -1.
For Cc1cccc(Nc2nc(-c3cccs3)cs2)n1 the results were CHO parental Ca -46, OXTR potentiator -12, OX1R antag-1 -16, V1R ag counter -1, OX1R antag-2 55 and OXTR agonist -2.
For CN(C)c1ccc(NC(=O)Nc2csc3ccccc23)cc1 the results were CHO parental Ca -15, OXTR potentiator -12, OX1R antag-1 29, V1R ag counter -2, OX1R antag-2 57* and OXTR agonist 0.
`O=c1c2ccccc2nc2c3ccccc3c(NCCO)nn12` gave CHO parental Ca -9, OXTR potentiator 0, OX1R antag-1 -19, V1R ag counter -1, OX1R antag-2 50* and OXTR agonist 0.
For O=C(CCNC(=O)c1ccco1)Nc1ccccc1N1CCOCC1 the results were CHO parental Ca 2, OXTR potentiator -12, OX1R antag-1 -1, V1R ag counter 0, OX1R antag-2 8 and OXTR agonist 1.
`N#Cc1sc(NCc2ccccn2)nc1Cl` gave CHO parental Ca 0, OXTR potentiator -9, OX1R antag-1 -11, V1R ag counter 1, OX1R antag-2 9 and OXTR agonist 0.
For O=C(Nc1cccc([N+](=O)[O-])c1)Nc1cccc([N+](=O)[O-])c1 the results were CHO parental Ca 34*, OXTR potentiator -15, OX1R antag-1 -11, V1R ag counter 13, OX1R antag-2 45 and OXTR agonist 16.
O=C(Nc1ccc2c(c1)OCO2)c1cc(-c2ccc(O)cc2)on1 was read as CHO parental Ca 39*, OXTR potentiator -6, OX1R antag-1 -13, V1R ag counter 1, OX1R antag-2 18 and OXTR agonist 1.
For O=C(Nc1ccc([N+](=O)[O-])cn1)c1ccc(Br)o1 the results were CHO parental Ca -10, OXTR potentiator 1, OX1R antag-1 -5, V1R ag counter -1, OX1R antag-2 64* and OXTR agonist -2.
